From ChEMBL document CHEMBL1156066 (J Med Chem, 2009)
Values after ≈ are worked out from the molar mass of the structure shown.

Assays:
[1] = biological target: Cytochrome P450 2C19 (Homo sapiens, UniProt P33261); assay: Inhibition of recombinant CYP2C19; type: ADME
[2] = Lipophilicity, log D at pH 6.5; type: physicochemical; settings: buffer
How it was run: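 Log D was measured by the octanol/water shake-flask method using phosphate buffered solution, pH 6.5.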

[3] = Inhibition of HIV1 JRFL gp120/CD4 interaction in human HeLa67 cells assessed as inhibition of viral entry after 3 days by luciferase reporter gene assay; type: cell-based
How it was run: (§1)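 HeLa 67 cells (HeLa expressing CD4, CCR5 and CXCR4; DMEM, 10% heat-inactivated FBS, penicillin/streptomycin) were plated at 10^5 cells/well the day before infection. They were then infected with HIV LAI-Δenv-luc pseudotyped with JRFL or LAI envelope, in the presence of 10-step 3-fold DMSO serial dilutions (30 mM stocks), run in duplicate. After 3 days at 37 C, firefly luciferase was read. EC50 was from a one-site fit.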

[4] = Metabolic stability in human liver microsomes assessed as half life; type: ADME, Microsome
[5] = Cytotoxicity against human MT2 cells after 3 days by XTT assay; type: cell-based
How it was run: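 Uninfected MT-2 cells were exposed to 10-step 3-fold serial compound dilutions (30 mM DMSO stocks), run in parallel with the antiviral assay. Cell health was read by XTT after 3 days. CC50 was fitted with the same one-site equation as EC50.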

[6] = biological target: Cytochrome P450 2C9 (Homo sapiens, UniProt P11712); assay: Inhibition of recombinant CYP2C9; type: ADME
[7] = biological target: Cytochrome P450 2D6 (Homo sapiens, UniProt P10635); assay: Inhibition of recombinant CYP2D6; type: ADME
[8] = biological target: T1, Cytochrome P450 1A2 (Homo sapiens, UniProt P05177); assay: Inhibition of recombinant CYP1A2; type: ADME
T1 sequence (P05177 whole entry): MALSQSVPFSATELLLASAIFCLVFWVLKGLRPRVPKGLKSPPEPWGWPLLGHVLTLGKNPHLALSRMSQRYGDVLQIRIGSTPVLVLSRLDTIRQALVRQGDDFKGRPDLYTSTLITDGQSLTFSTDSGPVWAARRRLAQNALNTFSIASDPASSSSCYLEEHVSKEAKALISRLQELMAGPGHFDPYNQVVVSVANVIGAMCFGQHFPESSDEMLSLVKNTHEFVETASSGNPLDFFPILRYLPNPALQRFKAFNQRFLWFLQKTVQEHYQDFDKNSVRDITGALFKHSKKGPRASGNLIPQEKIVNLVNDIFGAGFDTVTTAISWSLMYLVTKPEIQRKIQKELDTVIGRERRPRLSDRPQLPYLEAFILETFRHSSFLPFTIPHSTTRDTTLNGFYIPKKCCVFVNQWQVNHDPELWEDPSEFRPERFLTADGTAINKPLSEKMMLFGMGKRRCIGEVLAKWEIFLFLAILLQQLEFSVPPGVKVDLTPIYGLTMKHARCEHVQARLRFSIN

[9] = Aqueous solubility of crystalline form of compound in buffer solution of pH 6.5 at 25 degC; type: physicochemical
How it was run: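 Solubility of the crystalline solid was measured 24-72 h after adding it to phosphate buffered solution, pH 6.5, at room temperature.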

[10] = biological target: Voltage-gated inwardly rectifying potassium channel KCNH2 (Homo sapiens, UniProt Q12809); assay: Inhibition of human ERG by channel flux assay
[11] = Permeability across human Caco-2 cell membrane at pH 6.5; type: ADME, cell-based; settings: Caco-2, pH 6.5, read-out: permeability
[12] = biological target: T2, Cytochrome P450 3A4 (Homo sapiens, UniProt P08684); assay: Inhibition of recombinant CYP3A4 using benzyloxy-4-(trifluoromethyl)coumarin as substrate; type: ADME
[13] = biological target: T2, Cytochrome P450 3A4; assay: Inhibition of recombinant CYP3A4 using 7-benzyloxyresorufin as substrate; type: ADME
[14] = Inhibition of HIV1 LAI gp120/CD4 interaction in human HeLa67 cells assessed as inhibition of viral entry after 3 days by luciferase reporter gene assay; type: cell-based; how it was run: as §1

Sequence of Cytochrome P450 2D6 (P10635 whole entry): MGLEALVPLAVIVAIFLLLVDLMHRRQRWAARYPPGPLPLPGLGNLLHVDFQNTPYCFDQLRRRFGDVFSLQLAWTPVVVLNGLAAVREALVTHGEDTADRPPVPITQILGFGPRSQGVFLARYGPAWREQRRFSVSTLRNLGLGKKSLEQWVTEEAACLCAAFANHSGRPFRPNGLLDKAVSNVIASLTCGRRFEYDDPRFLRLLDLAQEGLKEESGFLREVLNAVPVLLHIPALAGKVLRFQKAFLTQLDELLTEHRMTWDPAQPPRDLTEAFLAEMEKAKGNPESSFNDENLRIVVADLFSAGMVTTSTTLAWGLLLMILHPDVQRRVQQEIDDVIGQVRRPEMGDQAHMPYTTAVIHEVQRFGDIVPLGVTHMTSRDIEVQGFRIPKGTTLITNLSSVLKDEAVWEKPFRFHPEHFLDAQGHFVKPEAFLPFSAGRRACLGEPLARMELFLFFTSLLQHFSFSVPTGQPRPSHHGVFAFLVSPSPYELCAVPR
Sequence of Voltage-gated inwardly rectifying potassium channel KCNH2 (Q12809 whole entry): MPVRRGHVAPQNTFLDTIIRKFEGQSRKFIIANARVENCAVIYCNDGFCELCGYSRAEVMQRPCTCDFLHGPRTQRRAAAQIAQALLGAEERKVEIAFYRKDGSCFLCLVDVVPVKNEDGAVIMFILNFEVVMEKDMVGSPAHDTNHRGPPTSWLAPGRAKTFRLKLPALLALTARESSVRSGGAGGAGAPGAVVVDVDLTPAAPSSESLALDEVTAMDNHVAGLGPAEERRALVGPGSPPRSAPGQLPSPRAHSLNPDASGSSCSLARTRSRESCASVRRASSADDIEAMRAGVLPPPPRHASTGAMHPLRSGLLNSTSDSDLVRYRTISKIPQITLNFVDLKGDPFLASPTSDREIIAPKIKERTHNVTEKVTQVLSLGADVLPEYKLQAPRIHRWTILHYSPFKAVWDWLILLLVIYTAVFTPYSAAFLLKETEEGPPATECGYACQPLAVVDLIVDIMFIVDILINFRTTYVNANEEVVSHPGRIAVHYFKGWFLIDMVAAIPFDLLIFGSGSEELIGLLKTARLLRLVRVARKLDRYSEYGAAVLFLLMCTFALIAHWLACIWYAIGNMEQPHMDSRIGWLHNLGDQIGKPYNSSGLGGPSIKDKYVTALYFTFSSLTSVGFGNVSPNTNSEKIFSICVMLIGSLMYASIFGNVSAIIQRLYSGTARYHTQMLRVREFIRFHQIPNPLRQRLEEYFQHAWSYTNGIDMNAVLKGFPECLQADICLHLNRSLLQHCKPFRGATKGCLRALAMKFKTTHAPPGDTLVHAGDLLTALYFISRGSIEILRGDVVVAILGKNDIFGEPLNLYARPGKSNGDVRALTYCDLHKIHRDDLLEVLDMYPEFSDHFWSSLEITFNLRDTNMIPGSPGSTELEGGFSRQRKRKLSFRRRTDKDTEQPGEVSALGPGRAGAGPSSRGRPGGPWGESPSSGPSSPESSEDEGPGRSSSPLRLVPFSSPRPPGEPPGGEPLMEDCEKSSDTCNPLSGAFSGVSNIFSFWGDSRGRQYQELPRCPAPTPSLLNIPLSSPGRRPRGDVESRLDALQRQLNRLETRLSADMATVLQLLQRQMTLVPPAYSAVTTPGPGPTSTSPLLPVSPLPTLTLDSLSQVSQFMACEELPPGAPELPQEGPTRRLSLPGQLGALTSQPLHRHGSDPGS
Sequence of Cytochrome P450 2C9 (P11712 whole entry): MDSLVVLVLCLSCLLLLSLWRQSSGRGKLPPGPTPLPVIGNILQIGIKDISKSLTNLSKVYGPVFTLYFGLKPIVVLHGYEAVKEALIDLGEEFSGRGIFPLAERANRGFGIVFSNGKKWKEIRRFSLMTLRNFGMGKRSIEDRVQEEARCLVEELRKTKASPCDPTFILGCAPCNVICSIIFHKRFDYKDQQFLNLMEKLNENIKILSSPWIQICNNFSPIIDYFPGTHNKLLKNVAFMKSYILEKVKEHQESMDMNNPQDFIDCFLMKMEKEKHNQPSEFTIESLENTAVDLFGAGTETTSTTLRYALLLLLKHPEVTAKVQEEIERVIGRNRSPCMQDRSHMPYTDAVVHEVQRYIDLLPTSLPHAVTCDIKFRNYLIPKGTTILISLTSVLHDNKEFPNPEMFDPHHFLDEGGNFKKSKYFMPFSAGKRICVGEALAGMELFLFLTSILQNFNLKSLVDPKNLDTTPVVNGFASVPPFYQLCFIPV
T2 sequence (P08684 whole entry): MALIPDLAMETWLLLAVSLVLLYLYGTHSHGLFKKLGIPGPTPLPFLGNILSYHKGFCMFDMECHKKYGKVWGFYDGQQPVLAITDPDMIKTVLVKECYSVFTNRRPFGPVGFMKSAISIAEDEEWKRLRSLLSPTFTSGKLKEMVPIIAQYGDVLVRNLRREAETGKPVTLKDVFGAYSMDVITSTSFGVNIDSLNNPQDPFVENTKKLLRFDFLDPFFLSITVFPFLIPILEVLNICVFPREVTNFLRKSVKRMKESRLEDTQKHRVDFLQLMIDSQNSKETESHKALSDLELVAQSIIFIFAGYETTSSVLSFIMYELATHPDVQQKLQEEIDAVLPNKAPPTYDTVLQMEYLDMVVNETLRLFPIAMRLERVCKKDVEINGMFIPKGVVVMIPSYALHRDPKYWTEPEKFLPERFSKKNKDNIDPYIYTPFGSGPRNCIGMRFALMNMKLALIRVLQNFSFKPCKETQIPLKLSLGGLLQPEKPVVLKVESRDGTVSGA
Sequence of Cytochrome P450 2C19 (P33261 whole entry): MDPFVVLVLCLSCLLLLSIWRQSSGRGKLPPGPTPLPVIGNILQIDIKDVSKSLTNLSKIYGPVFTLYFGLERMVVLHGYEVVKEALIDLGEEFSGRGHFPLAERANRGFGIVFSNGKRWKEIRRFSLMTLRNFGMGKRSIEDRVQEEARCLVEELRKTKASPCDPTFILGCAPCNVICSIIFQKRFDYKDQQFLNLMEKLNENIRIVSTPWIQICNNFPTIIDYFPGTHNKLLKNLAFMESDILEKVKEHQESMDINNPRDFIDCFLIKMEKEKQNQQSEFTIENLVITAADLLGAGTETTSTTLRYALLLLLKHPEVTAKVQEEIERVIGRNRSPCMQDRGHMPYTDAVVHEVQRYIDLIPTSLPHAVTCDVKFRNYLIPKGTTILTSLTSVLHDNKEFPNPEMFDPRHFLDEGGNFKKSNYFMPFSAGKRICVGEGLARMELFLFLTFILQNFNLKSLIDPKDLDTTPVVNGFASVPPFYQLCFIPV

| IC50 [1] | logD [2] | EC50 [3] | half-life [4] | IC50 [6] | IC50 [7] | IC50 [8] | solubility [9] | Papp [11] | IC50 [12] | IC50 [13] | EC50 [14] | SMILES | CC50 at 72 h [5] | IC50 [10] |
| --- | --- | --- | --- | --- | --- | --- | --- | --- | --- | --- | --- | --- | --- | --- |
| 17 µM | 1.2 | 0.576 µM | > 100 min | > 40 µM | > 40 µM | > 40 µM | 419 µg/mL (≈ 1110 µM) | 1.9 ×10⁻⁶ cm/s |  |  |  | C[C@@H]1CN(C(=O)c2ccccc2)CCN1C(=O)C(=O)c1c[nH]c2ccncc12 | > 300 µM | > 80 µM |
| 10 µM | 1.8 | 0.0017 µM | 49.5 min | 7.9 µM | 17 µM | > 40 µM | 936 µg/mL (≈ 2490 µM) | 16.8 ×10⁻⁶ cm/s | > 40 µM | > 40 µM |  | C[C@@H]1CN(C(=O)c2ccccc2)CCN1C(=O)C(=O)c1c[nH]c2ncccc12 | 280 µM | > 80 µM |
| 2.6 µM | 1.9 | 0.004 µM | 16.9 min | 5.2 µM | 4.8 µM | > 40 µM | 16 µg/mL (≈ 42.6 µM) | 16.9 ×10⁻⁶ cm/s | > 40 µM | > 40 µM | 0.0049 µM | C[C@@H]1CN(C(=O)c2ccccc2)CCN1C(=O)C(=O)c1c[nH]c2ccccc12 | 200 µM | > 80 µM |
